Activity calls are given as the source filed them. No cut-off for these calls is given here.

Data set [1] has as its system Mast/stem cell growth factor receptor Kit (Homo sapiens), P10721 [V559D]. Kind of data set: Binding affinity to human partial length KIT V559D mutant (Y545 to D952 residues) expressed in bacterial expression system assessed as residual binding level at 1 uM by Kinomescan method relative to control. The method, boiled down:
(§1)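 Kinome-wide single-concentration binding screen (KINOMEscan) at 1 μM against a panel of 468 purified kinases and mutants. Read-out is relative binding of each kinase compared with control. Selectivity across the panel was summarised as an S(10) score.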

In data set [2] the target is Mast/stem cell growth factor receptor Kit (Homo sapiens, UniProt P10721). Kind of data set: Binding affinity to wild-type human partial length autoinhibited KIT (Y545 to D952 residues) expressed in mammalian expression system assessed as residual binding level at 1 uM by Kinomescan method relative to control.
Sequence of Mast/stem cell growth factor receptor Kit (P10721 whole entry, the tested form may be a part): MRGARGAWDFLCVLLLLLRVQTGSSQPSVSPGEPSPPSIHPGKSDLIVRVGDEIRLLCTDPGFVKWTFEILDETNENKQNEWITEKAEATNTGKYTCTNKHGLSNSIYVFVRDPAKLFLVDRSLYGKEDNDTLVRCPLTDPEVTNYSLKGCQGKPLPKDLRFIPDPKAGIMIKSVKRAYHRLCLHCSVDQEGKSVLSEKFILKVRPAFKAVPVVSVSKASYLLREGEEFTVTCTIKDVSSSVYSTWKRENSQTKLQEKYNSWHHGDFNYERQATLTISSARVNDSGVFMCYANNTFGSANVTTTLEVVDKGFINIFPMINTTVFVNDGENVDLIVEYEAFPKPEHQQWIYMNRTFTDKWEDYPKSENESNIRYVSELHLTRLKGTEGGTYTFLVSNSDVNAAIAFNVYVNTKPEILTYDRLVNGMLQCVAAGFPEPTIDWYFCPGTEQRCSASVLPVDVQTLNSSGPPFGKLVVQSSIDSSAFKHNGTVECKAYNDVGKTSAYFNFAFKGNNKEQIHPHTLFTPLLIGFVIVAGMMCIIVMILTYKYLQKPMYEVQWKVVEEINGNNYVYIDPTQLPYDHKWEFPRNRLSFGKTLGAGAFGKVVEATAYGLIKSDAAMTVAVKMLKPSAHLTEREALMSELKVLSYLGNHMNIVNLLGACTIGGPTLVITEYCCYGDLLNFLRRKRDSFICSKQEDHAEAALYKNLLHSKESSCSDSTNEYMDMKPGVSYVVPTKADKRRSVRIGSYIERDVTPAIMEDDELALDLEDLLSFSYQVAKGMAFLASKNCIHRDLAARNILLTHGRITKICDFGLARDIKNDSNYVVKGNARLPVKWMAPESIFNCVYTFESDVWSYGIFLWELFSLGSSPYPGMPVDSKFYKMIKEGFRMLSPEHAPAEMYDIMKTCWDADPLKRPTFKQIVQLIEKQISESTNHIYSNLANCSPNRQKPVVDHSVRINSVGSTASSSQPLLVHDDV
In data set [3] the target is Cyclin-dependent kinase 4 (Homo sapiens) (UniProt P11802). The data set is described as follows: Binding affinity to wild-type human full length CDK4 (M1 to E303 residues) expressed in mammalian expression system assessed as residual binding level at 1 uM by Kinomescan method relative to control. The method, boiled down:
(§2)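 Single-concentration (1 μM) competition-binding screen run by KINOMEscan against a panel of 468 purified kinases and mutants. The read-out is the relative binding activity of the test compound to each kinase.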

The test system of data set [4] is NCI-H1703. The data set is described as follows: Induction of apoptosis in human NCI-H1703 cells assessed as cleaved caspase3 expression level at 0.3 to 10 uM after 72 hrs by Western blot analysis. Type of data set: functional, cell-based. The method, boiled down:
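Cells exposed to compound or DMSO for the stated periods, then lysed and immunoblotted for PARP and caspase-3 cleavage, with β-actin as loading control. NCI-H1703 stimulation used PDGF AA at 100 ng/mL.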
In general terms: A western blot detects proteins with antibodies after separation by electrophoresis.

For data set [5], the target named is Serine/threonine-protein kinase ULK2 (Homo sapiens) (UniProt Q8IYT8). The data set is described as follows: Binding affinity to wild-type human partial length ULK2 (M1 to S301 residues) expressed in mammalian expression system assessed as residual binding level at 1 uM by Kinomescan method relative to control. The method, boiled down:
(§3)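 KINOMEscan competition binding against a panel of 468 purified kinases/mutants, compound tested at 1 μM; readout is relative binding activity versus control.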

The target in data set [6] is Mitogen-activated protein kinase kinase kinase 6 (Homo sapiens) (UniProt O95382). Kind of data set: Binding affinity to wild-type human partial length ASK2 (M278 to R972 residues) expressed in mammalian expression system assessed as residual binding level at 1 uM by Kinomescan method relative to control. The method, boiled down:
(§4)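 Single-concentration KINOMEscan (DiscoverX) binding screen at 1 μM against a panel of 468 purified kinases and mutants. The read-out is binding relative to control.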

Data set [7] concerns the target Serine/threonine-protein kinase RIO2 (Homo sapiens) (UniProt Q9BVS4). The data set is described as follows: Binding affinity to wild-type human partial length RIOK2 (M1 to D313 residues) expressed in mammalian expression system assessed as residual binding level at 1 uM by Kinomescan method relative to control. The method, boiled down: as §3
Data set [8] deals with NCI-H1703. The data set is described as follows: Cell cycle arrest in human NCI-H1703 cells assessed as accumulation at G0/G1 phase at 0.3 to 10 uM after 72 hrs in presence of PDGF-AA by propidium iodide/RNase staining-based flow cytometric analysis. The class given is functional. The method, boiled down:
(§5)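 Cells treated with compound or DMSO for the stated periods, fixed overnight in 70% cold ethanol at −20 °C, stained with PI/RNase buffer, then analysed by flow cytometry for cell-cycle distribution. For NCI-H1703 stimulation, PDGF AA was used at 100 ng/mL.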
In general terms: A flow cytometer gives signals particle by particle.

For data set [9], the system named is NCI-H1703. Kind of data set: Cell cycle arrest in human NCI-H1703 cells assessed as accumulation at G0/G1 phase after 72 hrs by propidium iodide/RNase staining-based flow cytometric analysis. The class given is functional. The method, boiled down:
as §5

The target in data set [10] is Casein kinase II subunit alpha (Homo sapiens) (UniProt P68400). Kind of data set: Binding affinity to wild-type human full length CSNK2A1 (M1 to Q391 residues) expressed in mammalian expression system assessed as residual binding level at 1 uM by Kinomescan method relative to control. The method, boiled down:
as §2

The target in data set [11] is Mitogen-activated protein kinase kinase kinase kinase 3 (Homo sapiens) (UniProt Q8IVH8). The data set is described as follows: Binding affinity to wild-type human partial length MAP4K3 (M1 to D301 residues) expressed in bacterial expression system assessed as residual binding level at 1 uM by Kinomescan method relative to control.
Sequence of Mitogen-activated protein kinase kinase kinase kinase 3 (Homo sapiens) (Q8IVH8 whole entry, the tested form may be a part): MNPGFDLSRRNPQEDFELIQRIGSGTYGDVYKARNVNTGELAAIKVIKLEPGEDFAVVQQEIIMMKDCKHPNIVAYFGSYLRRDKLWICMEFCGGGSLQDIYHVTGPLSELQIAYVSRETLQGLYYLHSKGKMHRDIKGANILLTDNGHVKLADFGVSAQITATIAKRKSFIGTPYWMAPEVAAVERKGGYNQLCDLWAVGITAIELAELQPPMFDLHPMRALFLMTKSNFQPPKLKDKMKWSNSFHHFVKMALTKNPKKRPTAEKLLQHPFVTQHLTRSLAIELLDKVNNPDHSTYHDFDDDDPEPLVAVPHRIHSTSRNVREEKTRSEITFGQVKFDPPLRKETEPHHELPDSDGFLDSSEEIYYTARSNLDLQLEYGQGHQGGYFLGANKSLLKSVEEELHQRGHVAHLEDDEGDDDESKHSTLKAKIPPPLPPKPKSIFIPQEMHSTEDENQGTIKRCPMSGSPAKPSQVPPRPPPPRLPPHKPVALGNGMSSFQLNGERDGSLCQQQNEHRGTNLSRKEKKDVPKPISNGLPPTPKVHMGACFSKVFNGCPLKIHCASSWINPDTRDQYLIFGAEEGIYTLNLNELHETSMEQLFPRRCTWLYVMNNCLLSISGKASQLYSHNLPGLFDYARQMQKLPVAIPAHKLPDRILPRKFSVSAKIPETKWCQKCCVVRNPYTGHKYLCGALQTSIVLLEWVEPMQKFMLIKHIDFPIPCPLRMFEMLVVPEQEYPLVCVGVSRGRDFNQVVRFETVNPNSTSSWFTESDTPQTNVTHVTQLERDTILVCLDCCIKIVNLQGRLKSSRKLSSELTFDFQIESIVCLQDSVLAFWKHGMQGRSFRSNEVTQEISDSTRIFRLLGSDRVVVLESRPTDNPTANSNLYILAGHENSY
For another data set, the system named is Rattus norvegicus. The data set is described as follows: Apparent volume of distribution in Sprague-Dawley rat at 10 mg/kg, po. The class given is ADME, organism-based. The settings on record: in vivo.
In data set [12] the target is Eukaryotic translation initiation factor 2-alpha kinase 1 (Homo sapiens) (UniProt Q9BQI3). The data set is described as follows: Binding affinity to wild-type human partial length EIF2AK1 (Q147 to E603 residues) expressed in mammalian expression system assessed as residual binding level at 1 uM by Kinomescan method relative to control.
The nature of data set [13]: AUC (0 to infinity) in Sprague-Dawley rat at 10 mg/kg, po. Type of data set: ADME, organism-based. Set-up: dose 10 mg/kg, route oral, time infinity. The settings on record: in vivo. The method, boiled down: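 Male Sprague-Dawley rats (6–8 weeks) fasted overnight, dosed IV or orally; compound dissolved in 5% DMSO/40% PEG400/55% saline (dosing solution 1 mg/mL). Blood (~0.2 mL) from jugular vein into heparin; IV sampling 1 min–8 h, oral 5 min–24 h. Plasma separated by centrifugation at 2–8 °C, stored at −80 °C until analysis.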

For data set [14], the target named is Serine/threonine-protein kinase 26 (Homo sapiens) (UniProt Q9P289). Kind of data set: Binding affinity to wild-type human full length MST4 (M1 to P416 residues) expressed in mammalian expression system assessed as residual binding level at 1 uM by Kinomescan method relative to control. The method, boiled down:
as §4

Data set [15] addresses Glycogen synthase kinase-3 beta (Homo sapiens) (UniProt P49841). Kind of data set: Binding affinity to wild-type human full length GSK3B (M1 to T433 residues) expressed in mammalian expression system assessed as residual binding level at 1 uM by Kinomescan method relative to control. The method, boiled down:
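KINOMEscan competition binding against 468 purified kinases/mutants, test compound at 1 µM; residual binding relative to control.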

Data set [16] addresses Cytoplasmic tyrosine-protein kinase BMX (Homo sapiens) (UniProt P51813). Kind of data set: Binding affinity to wild-type human full length BMX (M1 to H675 residues) expressed in bacterial expression system assessed as residual binding level at 1 uM by Kinomescan method relative to control. The method, boiled down: as §2
The target in data set [17] is Macrophage colony-stimulating factor 1 receptor (Homo sapiens) (UniProt P07333). Kind of data set: Binding affinity to wild-type human partial length CSF1R (I564 to S939 residues) expressed in bacterial expression system assessed as residual binding level at 1 uM by Kinomescan method relative to control.
Data set [18] addresses Tyrosine-protein kinase Blk (Homo sapiens) (UniProt P51451). The data set is described as follows: Binding affinity to wild-type human partial length BLK (G211 to L503 residues) expressed in bacterial expression system assessed as residual binding level at 1 uM by Kinomescan method relative to control. The method, boiled down:
as §4

Data set [19] relates to Epidermal growth factor receptor (Homo sapiens), P00533 [G719C]. Kind of data set: Binding affinity to human partial length EGFR G719C mutant (R669 to V1011 residues) expressed in bacterial expression system assessed as residual binding level at 1 uM by Kinomescan method relative to control. The method, boiled down: as §1
Data set [20] concerns the target Cyclin-dependent kinase 17 (Homo sapiens) (UniProt Q00537). The data set is described as follows: Binding affinity to wild-type human full length PCTK2 (M1 to F523 residues) expressed in bacterial expression system assessed as residual binding level at 1 uM by Kinomescan method relative to control. The method, boiled down:
as §4

Sequence of Cyclin-dependent kinase 4 (Homo sapiens) (P11802 whole entry, the tested form may be a part): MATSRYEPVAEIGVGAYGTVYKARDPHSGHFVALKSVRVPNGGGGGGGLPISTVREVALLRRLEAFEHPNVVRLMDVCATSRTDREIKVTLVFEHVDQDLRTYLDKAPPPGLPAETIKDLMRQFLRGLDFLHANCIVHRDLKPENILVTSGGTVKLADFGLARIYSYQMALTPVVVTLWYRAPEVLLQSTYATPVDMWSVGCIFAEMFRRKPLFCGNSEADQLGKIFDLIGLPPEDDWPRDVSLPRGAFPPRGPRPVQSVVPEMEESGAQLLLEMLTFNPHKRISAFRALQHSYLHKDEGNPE
Sequence of Serine/threonine-protein kinase ULK2 (Homo sapiens) (Q8IYT8 whole entry, the tested form may be a part): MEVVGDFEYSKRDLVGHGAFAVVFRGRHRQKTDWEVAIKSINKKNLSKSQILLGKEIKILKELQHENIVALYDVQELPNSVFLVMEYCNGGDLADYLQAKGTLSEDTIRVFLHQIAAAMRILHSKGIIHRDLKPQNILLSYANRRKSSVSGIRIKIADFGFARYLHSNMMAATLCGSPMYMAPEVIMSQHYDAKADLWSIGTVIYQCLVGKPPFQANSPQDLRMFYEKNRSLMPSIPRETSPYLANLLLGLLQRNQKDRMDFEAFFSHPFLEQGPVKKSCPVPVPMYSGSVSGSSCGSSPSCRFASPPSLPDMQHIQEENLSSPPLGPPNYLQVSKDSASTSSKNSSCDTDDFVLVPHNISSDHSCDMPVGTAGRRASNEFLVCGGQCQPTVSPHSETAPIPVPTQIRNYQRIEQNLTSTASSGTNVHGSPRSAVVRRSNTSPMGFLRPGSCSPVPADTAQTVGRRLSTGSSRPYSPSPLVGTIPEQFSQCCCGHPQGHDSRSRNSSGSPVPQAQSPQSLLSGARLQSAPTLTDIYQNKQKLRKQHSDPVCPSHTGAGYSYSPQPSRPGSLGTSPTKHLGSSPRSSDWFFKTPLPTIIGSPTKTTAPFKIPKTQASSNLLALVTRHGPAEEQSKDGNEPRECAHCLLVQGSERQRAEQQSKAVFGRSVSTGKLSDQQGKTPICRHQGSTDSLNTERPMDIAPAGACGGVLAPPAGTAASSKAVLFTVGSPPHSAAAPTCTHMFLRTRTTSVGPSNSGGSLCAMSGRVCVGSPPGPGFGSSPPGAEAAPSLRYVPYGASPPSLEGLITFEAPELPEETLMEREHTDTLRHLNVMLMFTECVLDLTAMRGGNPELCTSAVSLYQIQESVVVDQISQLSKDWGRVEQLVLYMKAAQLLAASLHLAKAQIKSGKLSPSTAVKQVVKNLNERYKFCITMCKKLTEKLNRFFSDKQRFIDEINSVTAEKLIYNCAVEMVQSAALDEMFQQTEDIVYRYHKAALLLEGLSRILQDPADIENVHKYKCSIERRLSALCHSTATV
Sequence of Tyrosine-protein kinase Blk (Homo sapiens) (P51451 2-505 limits assumed): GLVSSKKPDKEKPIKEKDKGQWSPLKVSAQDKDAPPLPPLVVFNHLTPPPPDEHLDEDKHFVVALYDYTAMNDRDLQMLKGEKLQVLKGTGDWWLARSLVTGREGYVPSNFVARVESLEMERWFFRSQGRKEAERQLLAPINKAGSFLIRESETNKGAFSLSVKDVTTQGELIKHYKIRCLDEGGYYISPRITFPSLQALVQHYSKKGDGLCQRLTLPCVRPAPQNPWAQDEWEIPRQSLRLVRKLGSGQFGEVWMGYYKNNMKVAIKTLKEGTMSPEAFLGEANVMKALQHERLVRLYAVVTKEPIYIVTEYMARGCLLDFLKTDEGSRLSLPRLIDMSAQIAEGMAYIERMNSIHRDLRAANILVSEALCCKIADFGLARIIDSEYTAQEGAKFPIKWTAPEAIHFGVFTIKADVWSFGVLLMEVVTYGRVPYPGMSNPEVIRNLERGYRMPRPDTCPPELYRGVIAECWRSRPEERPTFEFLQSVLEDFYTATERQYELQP
Sequence of Serine/threonine-protein kinase 26 (Homo sapiens) (Q9P289 2-416 limits assumed): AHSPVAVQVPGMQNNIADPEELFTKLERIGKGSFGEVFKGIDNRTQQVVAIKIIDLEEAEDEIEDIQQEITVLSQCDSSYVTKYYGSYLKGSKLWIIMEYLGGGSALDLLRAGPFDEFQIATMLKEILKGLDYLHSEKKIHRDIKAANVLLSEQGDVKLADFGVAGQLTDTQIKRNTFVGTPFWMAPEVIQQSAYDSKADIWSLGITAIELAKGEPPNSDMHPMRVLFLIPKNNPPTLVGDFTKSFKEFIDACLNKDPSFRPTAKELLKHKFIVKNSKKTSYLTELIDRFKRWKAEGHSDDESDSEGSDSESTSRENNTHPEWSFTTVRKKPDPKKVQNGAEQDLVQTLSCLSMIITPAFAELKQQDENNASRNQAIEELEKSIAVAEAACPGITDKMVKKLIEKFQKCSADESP
Sequence of Cyclin-dependent kinase 17 (Homo sapiens) (Q00537 whole entry, looked up, the tested form may be a part): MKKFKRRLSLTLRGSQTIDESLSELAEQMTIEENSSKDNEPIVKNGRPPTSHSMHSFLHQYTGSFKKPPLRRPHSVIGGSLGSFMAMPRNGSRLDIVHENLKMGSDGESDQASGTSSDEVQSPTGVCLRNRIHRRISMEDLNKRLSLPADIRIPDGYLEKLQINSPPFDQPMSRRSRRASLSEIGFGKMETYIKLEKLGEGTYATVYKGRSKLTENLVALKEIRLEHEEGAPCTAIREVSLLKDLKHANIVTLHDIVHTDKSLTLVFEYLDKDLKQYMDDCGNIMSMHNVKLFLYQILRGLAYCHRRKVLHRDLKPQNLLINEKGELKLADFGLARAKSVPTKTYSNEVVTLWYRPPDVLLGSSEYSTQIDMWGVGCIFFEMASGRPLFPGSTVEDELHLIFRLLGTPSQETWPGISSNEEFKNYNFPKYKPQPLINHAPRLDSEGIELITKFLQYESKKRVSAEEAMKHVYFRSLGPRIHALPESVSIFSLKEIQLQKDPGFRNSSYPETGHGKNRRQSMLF
Sequence of Casein kinase II subunit alpha (Homo sapiens) (P68400 whole entry, looked up, the tested form may be a part): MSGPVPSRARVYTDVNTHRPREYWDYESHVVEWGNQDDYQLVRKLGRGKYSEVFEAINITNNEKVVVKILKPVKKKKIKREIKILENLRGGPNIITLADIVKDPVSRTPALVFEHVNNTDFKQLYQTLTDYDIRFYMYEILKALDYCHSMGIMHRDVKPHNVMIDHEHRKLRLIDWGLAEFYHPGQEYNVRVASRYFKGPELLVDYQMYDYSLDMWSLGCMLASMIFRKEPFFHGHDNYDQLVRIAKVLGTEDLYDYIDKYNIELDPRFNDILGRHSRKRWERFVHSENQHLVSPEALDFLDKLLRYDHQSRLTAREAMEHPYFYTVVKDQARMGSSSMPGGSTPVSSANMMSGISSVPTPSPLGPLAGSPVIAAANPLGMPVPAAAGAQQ

For orientation: AUC(0-inf) means the area under the concentration-time curve extrapolated to infinity. `Cc1ccc(NC(=O)c2ccc(CN(CCN(C)C)C(=O)c3cccnc3)cc2)cc1Nc1nccc(-c2cccnc2)n1`: the Activity in data set [1] was 0.8%; in data set [2], 100%; in data set [3], 100%; in data set [5], 84%; in [6], 100%; in [7], 87%. The Activity result was “Dose-dependent effect” with NCI-H1703 [9]; 81% in data set [10]; 93% in data set [11]; 100% in data set [12]; 99% in data set [14]; 87% in data set [15]. The Activity in [16] was determined as 100%; in [17] it was 10%; in data set [18] it was 95%; in [19] it was 88%; in data set [20] it was 99%. The result in the data set on NCI-H1703 [4] was inactive. Besides, the outcome with NCI-H1703 [8] was Active. Besides, the Vz in the data set on Rattus norvegicus amounted to 256.181 L/kg. In addition, the AUC(0-inf) in data set [13] turned out to be 115 ng·h/mL.

The record behind these values is ChEMBL document CHEMBL4229344 (Eur J Med Chem, 2018).
